Results gathered from unrelated publications.
MMP2: 72 kDa type IV collagenase (MMP2, Homo sapiens, UniProt P08253)
F10: Coagulation factor X (F10, Homo sapiens, UniProt P00742)
SETD7: Histone-lysine N-methyltransferase SETD7 (SETD7, Homo sapiens, UniProt Q8WTS6)
UCHL1: Ubiquitin carboxyl-terminal hydrolase isozyme L1 (UCHL1, Homo sapiens, UniProt P09936)

CCN(CC)CCCC[C@H](NC(=O)[C@H](CC(C)C)NC(=O)[C@H](C)NC(=O)[C@H](Cc1ccccc1)NC(=O)c1ccc(C(C)(C)C)cc1)C(=O)N[C@@H](CO)C(=O)OC  inhibition (Galanin receptor type 2 (GALR2, Homo sapiens, UniProt O43603); ligand displacement, radioligand; 10 µM): -21%
Cn1cc(-c2cc(F)cc(N3CCn4c(cc5c4CCCC5)C3=O)c2CO)cc(Nc2ccc(N3CCN(C4COC4)CC3)cn2)c1=O  inhibition (G protein-coupled receptor kinase 5 (GRK5, Homo sapiens, UniProt P34947); enzyme activity, inhibitor; 0.1 µM): 4%
N=C(N)c1ccc2cc(OC(=O)c3ccc(N=C(N)N)cc3)ccc2c1  inhibition (MMP2; enzyme activity, inhibitor; 10 µM): 0%
Cc1ncc(C)n2nc(/C=C/c3nc(N4CCCC4)cc(N4CCOCC4)n3)nc12  inhibition (MMP2; enzyme activity, inhibitor; 10 µM): 3%
CC(C)C[C@H](NC(=O)[C@H](Cc1ccccc1)NC(=O)c1cnccn1)B(O)O  inhibition (F10; enzyme activity, inhibitor; 33 µM): 48.8%
CC(C)=CCC[C@]1(C)C=Cc2c(O)c3c(c(CC=C(C)C)c2O1)O[C@]12C(=C[C@@H]4C[C@H]1C(C)(C)O[C@@]2(C/C=C(/C)C(=O)O)C4=O)C3=O  inhibition (SETD7; cell-free assay; 10 µM): -5%
C[C@H](C(=O)N[C@H]1COc2ccccc2[C@@H]1S(C)(=O)=O)c1ccc(F)cc1  inhibition (F10; enzyme activity, inhibitor; 10 µM): -3%
O=C(Nc1cccnn1)N1CCN([C@@H]2CCOc3cc(C(F)(F)F)ccc32)CC1  inhibition (MMP2; cell-free assay; 20 µM): 20%
CN(C)C(=O)COC(=O)Cc1ccc(OC(=O)c2ccc(NC(=N)N)cc2)cc1  inhibition (UCHL1; enzyme activity, inhibitor; 10 µM): 7%
CC(C)=CCCC1(C)C=Cc2c(O)c3c(c(CC=C(C)C)c2O1)OC12C(=CC4CC1C(C)(C)OC2(C/C=C(/C)C(=O)O)C4O)C3=O (centres unmarked)  inhibition (SETD7; cell-free assay; 10 µM): 11%
COc1ccc(S(=O)(=O)N(CC(=O)NO)CC(C)C)cc1  inhibition (MMP2; enzyme activity, inhibitor; 10 nM): 24%
Cn1cc(-c2cccc(N3CCc4c(sc5c4CC(C)(C)C5)C3=O)c2CO)cc(Nc2ccncn2)c1=O  inhibition (G protein-coupled receptor kinase 6 (GRK6, Homo sapiens, UniProt P43250); enzyme activity, inhibitor; 1 µM): -1%
CCOC(=O)c1ccc(OC(=O)CCCCCNC(=N)N)cc1  inhibition (UCHL1; enzyme activity, inhibitor; 10 µM): 5%
C#Cc1n[nH]c2c(-c3cn([C@@H](C)c4ccccn4)c(=O)[nH]c3=O)cc(F)cc12  inhibition (Casein kinase I isoform gamma-1 (CSNK1G1, Homo sapiens, UniProt Q9HCP0); enzyme activity, inhibitor; 0.1 µM): 2.6%
